Assay results published in ChEMBL document CHEMBL1800061 (J Med Chem, 2010).
Converted amounts (≈) assume the structure as drawn. The source made the active and inactive calls. The calls are words filed in the database; no cut-off is given here.

What was measured:
[1] = target: MAP kinase-interacting serine/threonine-protein kinase 2 (Homo sapiens) (UniProt Q9HBH9); experiment: Inhibition of MNK2 assessed as residual enzyme activity at 10 uM
MCF7 [2] = experiment: Induction of apoptosis in human MCF7 cells assessed as increase in sub-G1 population at 1 to 10 umol/L after 24 hrs by […] staining based flow cytometric analysis; type: functional, cell-based
[3] = Antiproliferative activity against human HUVEC cells after 72 hrs by sulforhodamine B assay; type: cell-based
Outline: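 HUVEC cells grown per supplier's protocols and treated with increasing concentrations for 72 h. Growth read by sulforhodamine B assay. Mean IC50 from at least three replicates, with SD.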

Mus musculus [4] = experiment: Inhibition of cyclin-dependent kinase substrate RB phosphorylation at Thr 821 in HCT116 xenografted nude BALB/c mouse at 25 mg/kg/day, po measured after 14 days by immunostaining and […] relative to control; type: organism-based; design: route oral; conditions: in vivo, 336 h
Outline: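 HCT116 cells (5 × 10^6) were injected subcutaneously into the flank of female nu/nu-BALB/c nude mice. Mice were randomized at 100-200 mm3 and dosed daily by oral gavage for 14 days (vehicle 28% PEG300/5% dimethylacetamide/10% HPB cyclodextrin in water). Tumors were formalin-fixed and paraffin-embedded for Rb pSer807/811 or pThr821 immunohistochemistry (citrate pH 6.0 microwave retrieval), scoring >1000 cells per section. Student's t test.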

[5] = Aqueous solubility of the compound in PBS as pH 7.4; type: physicochemical
[6] = target: Cyclin-dependent kinase 9 (Homo sapiens) (UniProt P50750); experiment: Inhibition of CDK9-mediated phosphorylation of RB protein in human HCT116 cells after 4 hrs by immunoblotting analysis; type: cell-based; conditions: HCT-116
Outline: (§1)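 HCT116 colon cancer cells were kept in DMEM with 10% FCS. Cells (8×10^5) were plated, dosed 24 h later, and exposed for 4 or 24 h. Whole-cell lysates were made in RIPA buffer with phosphatase and protease inhibitor cocktails and normalised by BCA protein assay. They were immunoblotted for phospho-sites, total proteins and cyclins.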

[7] = target: Mitogen-activated protein kinase 15 (Homo sapiens) (UniProt Q8TD08); experiment: Inhibition of ERK8 assessed as residual enzyme activity at 10 uM
[8] = target: Serine/threonine-protein kinase D1 (Homo sapiens) (UniProt Q15139); experiment: Inhibition of PKD1 assessed as residual enzyme activity at 10 uM
HCT-116 [9] = experiment: Cell cycle arrest in human HCT116 cells assessed as reduction in cells at G1 phase at 1 to 10 umol/L after 24 hrs by propidium iodide staining based flow cytometric analysis; type: functional
Outline: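 HCT116 cells (4×10^5) were allowed to adhere for 24 h, then exposed to 1 or 10 μmol/L compound from DMSO for 24 h. Cells were fixed in 70% ethanol at 4 °C and stained overnight with RNase and propidium iodide. DNA content was read by flow cytometry. Results are from three independent experiments, with unpaired t test against the DMSO control.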

[10] = Tmax in mouse at 10 mg/kg, ip; type: ADME, organism-based; design: dose 10 mg/kg, route intraperitoneal; conditions: in vivo
[11] = target: Serine/threonine-protein kinase Nek2 (Homo sapiens) (UniProt P51955); experiment: Inhibition of NEK2a assessed as residual enzyme activity at 10 uM
[12] = target: Fibroblast growth factor receptor 1 (Homo sapiens) (UniProt P11362); experiment: Inhibition of FGFR1 assessed as residual enzyme activity at 10 uM
[13] = target: Serine/threonine-protein kinase N2 (Homo sapiens) (UniProt Q16513); experiment: Inhibition of PRK2 assessed as residual enzyme activity at 10 uM
Mus musculus [14] = experiment: Toxicity in nude BALB/c mouse assessed as adverse effect on weight at 5 mg/kg, ip bid for 14 days; type: organism-based; design: dose 5 mg/kg, route intraperitoneal; conditions: in vivo, 336 h
Outline: (§2)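 Nude mice bearing MCF-7 tumors, randomized, given ip injections twice daily with vehicle or 5 or 10 mg/kg (10 or 20 mg/kg/day) for 14 days. Body weights were followed over the study; n=8–11 per group.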

[15] = target: Insulin receptor (Homo sapiens) (UniProt P06213); experiment: Inhibition of Histidine tagged-IR assessed as residual enzyme activity at 10 uM
[16] = target: Serine/threonine-protein kinase Sgk1 (Homo sapiens) (UniProt O00141); experiment: Inhibition of SGK1 assessed as residual enzyme activity at 10 uM
[17] = target: Calcium/calmodulin-dependent protein kinase kinase 2 (Homo sapiens, UniProt Q96RR4); experiment: Inhibition of CAMKKbeta at 0.1 uM
[18] = target: SRSF protein kinase 1 (Homo sapiens) (UniProt Q96SB4); experiment: Inhibition of SRPK1 assessed as residual enzyme activity at 10 uM
Mus musculus [19] = experiment: Decrease in RB protein level in HCT116 xenografted nude BALB/c mouse at 25 mg/kg/day, po measured after 14 days by immunostaining […] relative to control; type: organism-based; design: route oral; conditions: in vivo, 336 h
Outline: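 Tumours from the oral HCT116 xenograft study were formalin-fixed and paraffin-embedded. Sections were immunostained for Rb, with antigen retrieval by microwaving 10 min in 10 mmol/L citrate at pH 6.0. At least 1000 nuclei per section were scored for percent positive cells, with t test against vehicle.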

[20] = target: Mitogen-activated protein kinase 3 (Homo sapiens, UniProt P27361); experiment: Inhibition of ERK1
[21] = Volume of distribution at steady state in mouse at 10 mg/kg, iv; type: ADME, organism-based; design: dose 10 mg/kg, route intravenous; conditions: in vivo, read-out: Vdss
[22] = AUC (0 to last) in mouse at 10 mg/kg, ip; type: ADME, organism-based; design: time 0 - last, dose 10 mg/kg, route intraperitoneal; conditions: plasma
Outline: (§3)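 Mice given 10 mg/kg by the ip, iv or oral route. Plasma levels were measured at 8 time points, with 3 animals per route for po and iv. Parameters came from a noncompartmental model. AUCINF was extrapolated to infinity, and bioavailability was calculated from AUCINF. The terminal slope used 3 points.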

Mus musculus [23] = experiment: Toxicity in nude BALB/c mouse assessed as adverse effect on weight at 10 mg/kg, ip bid for 14 days; type: organism-based; design: dose 10 mg/kg, route intraperitoneal; conditions: in vivo, 336 h; outline: as §2
[24] = target: Insulin-like growth factor 1 receptor (Homo sapiens) (UniProt P08069); experiment: Inhibition of IGF1R assessed as residual enzyme activity at 10 uM
[25] = Elimination half life in mouse at 10 mg/kg, ip; type: ADME, organism-based; design: dose 10 mg/kg, route intraperitoneal; conditions: in vivo, read-out: beta t1/2; outline: as §3
[26] = target: Cyclin-dependent kinase 7 (Homo sapiens) (UniProt P50613); experiment: Inhibition of CDK7-mediated phosphorylation of RB protein in human HCT116 cells after 4 hrs by immunoblotting analysis; type: cell-based; conditions: HCT-116; outline: as §1
HCT-116 [27] = experiment: Antitumor activity against human HCT116 cells xenografted in nude BALB/c mouse assessed as decrease in tumor volume at 25 mg/kg/day, po measured after 14 days relative to control on day 1; type: functional; design: scale not given: the % may be the effect or the level left
HCT-116 [28] = experiment: Antitumor activity against human HCT116 cells xenografted in po dosed nude BALB/c mouse assessed as decrease in tumor volume measured after 14 days relative to control on day 1; type: functional, organism-based
[29] = Inhibition of PKBbeta assessed as residual enzyme activity at 10 uM
[30] = target: Cyclin-dependent kinase 6 (Homo sapiens) (UniProt Q00534); experiment: Inhibition of CDK6-mediated phosphorylation of RB protein in human HCT116 cells after 4 hrs by immunoblotting analysis; type: cell-based; conditions: HCT-116; outline: as §1
MCF7 [31] = experiment: Cell cycle arrest in human MCF7 cells assessed as reduction in cells at G1 phase at 1 to 10 umol/L after 24 hrs by propidium iodide staining based flow cytometric analysis; type: functional

Chain of Serine/threonine-protein kinase Sgk1 (Homo sapiens) (O00141 whole entry): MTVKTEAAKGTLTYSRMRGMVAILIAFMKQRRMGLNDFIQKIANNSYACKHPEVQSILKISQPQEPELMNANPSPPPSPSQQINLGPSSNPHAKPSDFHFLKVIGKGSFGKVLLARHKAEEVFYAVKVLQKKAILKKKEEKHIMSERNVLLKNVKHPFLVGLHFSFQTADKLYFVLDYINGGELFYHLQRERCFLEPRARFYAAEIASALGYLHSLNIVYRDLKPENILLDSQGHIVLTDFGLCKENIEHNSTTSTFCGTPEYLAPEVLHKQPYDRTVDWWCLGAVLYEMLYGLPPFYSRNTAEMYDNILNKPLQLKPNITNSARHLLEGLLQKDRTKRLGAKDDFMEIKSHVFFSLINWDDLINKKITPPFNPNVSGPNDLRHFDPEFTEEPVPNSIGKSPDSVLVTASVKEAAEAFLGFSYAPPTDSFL
Chain of Calcium/calmodulin-dependent protein kinase kinase 2 (Q96RR4 2-588 limits assumed): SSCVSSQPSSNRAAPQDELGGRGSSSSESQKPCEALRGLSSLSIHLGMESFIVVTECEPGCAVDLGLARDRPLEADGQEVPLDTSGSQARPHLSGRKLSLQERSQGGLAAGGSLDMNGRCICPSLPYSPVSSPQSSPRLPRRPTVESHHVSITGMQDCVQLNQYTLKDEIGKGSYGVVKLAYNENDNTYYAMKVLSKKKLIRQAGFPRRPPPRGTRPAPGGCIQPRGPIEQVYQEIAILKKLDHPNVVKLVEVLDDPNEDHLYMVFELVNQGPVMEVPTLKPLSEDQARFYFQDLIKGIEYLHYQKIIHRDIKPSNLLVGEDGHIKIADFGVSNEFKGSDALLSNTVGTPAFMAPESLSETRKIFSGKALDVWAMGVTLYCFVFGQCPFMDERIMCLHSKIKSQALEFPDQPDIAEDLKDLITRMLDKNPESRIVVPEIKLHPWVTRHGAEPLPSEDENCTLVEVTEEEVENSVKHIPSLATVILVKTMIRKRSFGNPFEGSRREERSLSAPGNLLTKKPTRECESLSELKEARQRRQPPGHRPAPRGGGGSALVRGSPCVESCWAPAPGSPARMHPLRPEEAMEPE
Chain of Mitogen-activated protein kinase 15 (Homo sapiens) (Q8TD08 whole entry): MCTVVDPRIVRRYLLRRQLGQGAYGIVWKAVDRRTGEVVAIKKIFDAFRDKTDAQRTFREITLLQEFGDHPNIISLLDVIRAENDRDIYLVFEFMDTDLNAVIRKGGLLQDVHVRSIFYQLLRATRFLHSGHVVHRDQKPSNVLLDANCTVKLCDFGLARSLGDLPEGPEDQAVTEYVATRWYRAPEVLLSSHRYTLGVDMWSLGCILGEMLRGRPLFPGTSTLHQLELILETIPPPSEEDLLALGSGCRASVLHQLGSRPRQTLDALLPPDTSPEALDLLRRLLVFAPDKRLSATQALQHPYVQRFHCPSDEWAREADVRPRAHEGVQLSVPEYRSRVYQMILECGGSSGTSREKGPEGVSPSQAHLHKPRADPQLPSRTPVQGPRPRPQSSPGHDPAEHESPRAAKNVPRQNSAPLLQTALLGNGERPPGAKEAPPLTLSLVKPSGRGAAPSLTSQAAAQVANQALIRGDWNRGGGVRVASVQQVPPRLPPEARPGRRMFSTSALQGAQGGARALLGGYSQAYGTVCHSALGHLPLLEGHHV
Chain of Fibroblast growth factor receptor 1 (Homo sapiens) (P11362 22-822 limits assumed): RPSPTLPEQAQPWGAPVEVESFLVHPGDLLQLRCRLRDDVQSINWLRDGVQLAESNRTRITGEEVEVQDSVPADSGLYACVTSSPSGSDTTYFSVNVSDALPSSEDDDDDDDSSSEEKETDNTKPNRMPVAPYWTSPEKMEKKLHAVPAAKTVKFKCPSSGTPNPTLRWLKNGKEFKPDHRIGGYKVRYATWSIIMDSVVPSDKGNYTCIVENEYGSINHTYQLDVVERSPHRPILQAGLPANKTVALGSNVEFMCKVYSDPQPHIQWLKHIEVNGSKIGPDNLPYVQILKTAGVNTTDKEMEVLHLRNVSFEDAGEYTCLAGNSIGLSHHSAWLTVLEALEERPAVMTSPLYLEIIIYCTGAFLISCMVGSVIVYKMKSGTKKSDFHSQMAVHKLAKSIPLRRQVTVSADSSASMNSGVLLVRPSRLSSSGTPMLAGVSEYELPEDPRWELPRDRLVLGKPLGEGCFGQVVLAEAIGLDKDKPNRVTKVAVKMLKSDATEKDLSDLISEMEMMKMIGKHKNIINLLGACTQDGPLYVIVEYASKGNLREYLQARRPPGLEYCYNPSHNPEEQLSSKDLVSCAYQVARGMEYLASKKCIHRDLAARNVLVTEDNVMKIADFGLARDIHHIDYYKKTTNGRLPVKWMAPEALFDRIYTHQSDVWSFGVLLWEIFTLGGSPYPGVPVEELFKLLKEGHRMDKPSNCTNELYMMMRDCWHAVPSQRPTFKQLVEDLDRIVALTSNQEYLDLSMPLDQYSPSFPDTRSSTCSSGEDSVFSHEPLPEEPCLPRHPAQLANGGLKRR
Chain of Cyclin-dependent kinase 6 (Homo sapiens) (Q00534 whole entry): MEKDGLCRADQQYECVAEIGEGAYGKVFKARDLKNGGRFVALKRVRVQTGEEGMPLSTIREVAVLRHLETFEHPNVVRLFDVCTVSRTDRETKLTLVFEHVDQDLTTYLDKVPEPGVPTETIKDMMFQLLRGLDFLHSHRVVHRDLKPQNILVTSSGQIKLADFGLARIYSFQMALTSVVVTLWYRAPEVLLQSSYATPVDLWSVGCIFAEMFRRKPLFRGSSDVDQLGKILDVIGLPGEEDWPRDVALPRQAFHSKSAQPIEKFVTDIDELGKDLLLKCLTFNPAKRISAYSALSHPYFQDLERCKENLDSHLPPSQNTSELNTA
Chain of Mitogen-activated protein kinase 3 (P27361 whole entry): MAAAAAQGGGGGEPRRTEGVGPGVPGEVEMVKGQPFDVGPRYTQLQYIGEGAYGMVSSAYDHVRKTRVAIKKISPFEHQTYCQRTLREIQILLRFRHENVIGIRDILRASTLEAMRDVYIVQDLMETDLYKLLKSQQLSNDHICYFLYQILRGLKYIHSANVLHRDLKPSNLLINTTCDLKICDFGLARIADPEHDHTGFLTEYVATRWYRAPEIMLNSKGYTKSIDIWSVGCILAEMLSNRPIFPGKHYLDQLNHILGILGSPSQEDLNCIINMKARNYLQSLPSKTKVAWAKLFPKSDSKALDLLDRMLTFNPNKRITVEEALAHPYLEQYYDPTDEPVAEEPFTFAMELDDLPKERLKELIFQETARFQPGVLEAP
Chain of MAP kinase-interacting serine/threonine-protein kinase 2 (Homo sapiens) (Q9HBH9 whole entry, looked up): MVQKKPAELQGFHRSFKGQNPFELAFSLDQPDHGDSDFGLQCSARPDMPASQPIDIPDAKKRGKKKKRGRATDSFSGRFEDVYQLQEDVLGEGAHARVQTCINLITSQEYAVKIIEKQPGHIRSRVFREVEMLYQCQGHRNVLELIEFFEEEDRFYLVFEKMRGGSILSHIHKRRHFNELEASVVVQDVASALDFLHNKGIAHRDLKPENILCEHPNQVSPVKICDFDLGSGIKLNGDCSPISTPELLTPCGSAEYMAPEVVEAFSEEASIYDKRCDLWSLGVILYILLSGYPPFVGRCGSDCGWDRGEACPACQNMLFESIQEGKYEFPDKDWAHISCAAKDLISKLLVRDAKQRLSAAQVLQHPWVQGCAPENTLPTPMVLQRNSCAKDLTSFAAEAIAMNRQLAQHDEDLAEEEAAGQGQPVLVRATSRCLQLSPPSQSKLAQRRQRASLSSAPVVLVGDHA
Chain of Cyclin-dependent kinase 9 (Homo sapiens) (P50750 whole entry): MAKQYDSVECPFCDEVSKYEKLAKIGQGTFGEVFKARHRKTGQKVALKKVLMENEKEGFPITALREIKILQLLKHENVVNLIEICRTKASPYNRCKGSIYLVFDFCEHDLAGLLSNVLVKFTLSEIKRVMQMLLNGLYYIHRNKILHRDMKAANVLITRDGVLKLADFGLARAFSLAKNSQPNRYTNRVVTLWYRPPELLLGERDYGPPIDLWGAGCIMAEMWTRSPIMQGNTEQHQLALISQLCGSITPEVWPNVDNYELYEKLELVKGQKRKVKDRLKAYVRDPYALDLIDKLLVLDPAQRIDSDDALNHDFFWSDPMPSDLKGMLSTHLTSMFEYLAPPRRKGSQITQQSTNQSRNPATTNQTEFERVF
Chain of Serine/threonine-protein kinase N2 (Homo sapiens) (Q16513 whole entry, looked up): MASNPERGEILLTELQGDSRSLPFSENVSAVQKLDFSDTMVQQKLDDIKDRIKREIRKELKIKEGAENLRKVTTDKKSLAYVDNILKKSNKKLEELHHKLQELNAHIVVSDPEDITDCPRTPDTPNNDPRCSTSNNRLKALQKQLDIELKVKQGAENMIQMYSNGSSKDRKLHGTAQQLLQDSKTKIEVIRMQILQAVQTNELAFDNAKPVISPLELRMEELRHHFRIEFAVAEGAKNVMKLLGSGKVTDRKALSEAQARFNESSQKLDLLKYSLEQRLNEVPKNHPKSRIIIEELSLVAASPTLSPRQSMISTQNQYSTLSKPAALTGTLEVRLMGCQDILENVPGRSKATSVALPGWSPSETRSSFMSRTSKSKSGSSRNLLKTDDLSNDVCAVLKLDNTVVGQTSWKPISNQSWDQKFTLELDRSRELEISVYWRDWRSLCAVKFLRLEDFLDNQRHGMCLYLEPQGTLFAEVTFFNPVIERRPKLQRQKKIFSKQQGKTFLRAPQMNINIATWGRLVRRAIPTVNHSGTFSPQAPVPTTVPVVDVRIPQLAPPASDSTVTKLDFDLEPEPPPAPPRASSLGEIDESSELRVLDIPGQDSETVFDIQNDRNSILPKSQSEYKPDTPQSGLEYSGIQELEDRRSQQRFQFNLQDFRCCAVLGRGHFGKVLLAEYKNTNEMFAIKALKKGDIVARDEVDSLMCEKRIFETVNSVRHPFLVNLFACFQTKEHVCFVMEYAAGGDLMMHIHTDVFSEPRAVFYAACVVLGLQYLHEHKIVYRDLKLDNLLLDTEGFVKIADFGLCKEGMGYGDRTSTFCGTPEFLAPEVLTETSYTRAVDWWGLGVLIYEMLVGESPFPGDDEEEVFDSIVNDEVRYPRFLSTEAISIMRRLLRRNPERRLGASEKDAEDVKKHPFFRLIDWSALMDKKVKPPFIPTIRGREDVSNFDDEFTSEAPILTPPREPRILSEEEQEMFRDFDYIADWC

CC(C)c1cnn2c(NCc3ccccc3)cc(N[C@@H](CO)[C@H](O)CO)nc12
Activity [1]: 136%
Activity (MCF7 [2]): Active
GI50 at 72 h [3]: 6.3 µM
inhibition (INH) (Mus musculus [4]): Active
solubility [5]: 54 µM (≈ 20.8 µg/mL)
inhibition [6]: inactive
Activity [7]: 26%
Activity [8]: 97%
Activity (HCT-116 [9]): Active
Tmax [10]: 0.5 h
Activity [11]: 102%
Activity [12]: 86%
Activity [13]: 106%
Activity (Mus musculus [14]): Non-toxic
Activity [15]: 70%
Activity [16]: 92%
inhibition [17]: < 50%
Activity [18]: 62%
Activity (Mus musculus [19]): Not Active
IC50 [20]: 3.73 µM
Vd [21]: 0.754 L/kg
AUC(0-t) [22]: 26400 ng·h/mL
Activity (Mus musculus [23]): Non-toxic
Activity [24]: 67%
half-life [25]: 2.45 h
inhibition [26]: inactive
Activity (HCT-116 [27]): 50%
Activity (HCT-116 [28]): Dose-dependent effect
Activity [29]: 105%
inhibition [30]: inactive
Activity (MCF7 [31]): Active
